Bioassay records: PubChem BioAssay, The Scripps Research Institute Molecular Screening Center
Rows were chosen to be rich in hits. Some 1.6% of all compounds tested hit in one or more screens of this group.
IMP-1 inh: blocks Pseudomonas aeruginosa IMP-1 metallo-beta-lactamase. purified IMP-1, nitrocefin hydrolysis, epi-absorbance fluorescence. AID 1556. 290,000 compounds, 0.45% hits. inhibition, % at 5.6 µM;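 active = inhibition above the mean plus 3 SD of all compounds in the same screening run, cut at about 4.5% in these data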
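assay system = purified recombinant IMP-1 metallo-beta-lactamase enzyme | schedule = 15 min preincubation plus 25 min reaction at 25 °C | signal = Epi-absorbance fluorescence, 480 nm excitation, 530 nm emission | read-out basis = percent inhibition from optical density relative to buffer-blank wells | controls = IMP-1 with DMSO as 0%, enzyme-free DMSO as 100%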
VIM-2 inhibitor: inhibitors of Pseudomonas aeruginosa VIM-2 metallo-beta-lactamase; purified VIM-2, nitrocefin hydrolysis, epi-absorbance fluorescence; inhibition, % at 5.6 µM; 290,000 compounds, 0.89% hits; AID 1527;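 active = inhibition above the mean of all tested compounds plus 3 SD, cutoff set per screening run, cut at about 7.5% in these data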;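 note: red hydrolysis product quenches plate fluorescence so inhibitors raise well fluorescence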
HCV core dimer: HCV core protein dimerization inhibition; TR-FRET GST/Flag-core106 dimerization, 1536-well; inhibition, % at 5 µM; 300,000 compounds, 0.33% hits;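 active = inhibition above the mean of all tested compounds plus 3 SD, set per screening campaign, cut at about 45% in these data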
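System – GST-tagged and Flag-tagged HCV core protein residues 1-106 · Repeats – one well for each compound · Technique – TR-FRET 671 and 617 nm emission · Doses – one concentration, 5 µM, in 0.5% DMSO · Times – 4 h, 22.5 °C incubation · Also added – Eu donor and XL665 acceptor anti-tag antibodies · Measure – percent inhibition of core106 dimerization signal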
DNA FID counter: fluorescent intercalator displacement, NS3 helicase counter-screen; 290,000 compounds, 0.17% hits; DNA fluorescent intercalator displacement, fluorescence; inhibition, % at 7.9 µM; in the data active = inhibition above about 37%;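 note: higher means more ethidium bromide displaced from hairpin DNA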
Each line names hits and unclear results; the compound was inactive in the other large screens.

CCCc1nc(SCC(=O)c2ccc(F)cc2)c2ccccc2n1	none
CC[N+](CC)(CC)CCOc1ccc(/C=C/c2ccccc2)cc1	none (no result: IMP-1 inh, VIM-2 inhibitor, DNA FID counter)
COC(=O)Cc1c(OC)ccn(CCc2c[nH]c3ccccc23)c1=O	none
C#CCOCCOCCOCCNc1nc(N2CCN(C(=O)Cn3cc(CCCN=C(N)N)nn3)CC2)nc(N2CCN(C(=O)[C@H]([C@@H](C)CC)n3cc(CCC(=O)O)nn3)CC2)n1	none
COc1ccc(-c2cc(N3CCCC3)n3ncnc3n2)cc1	none
COc1ccc(N2C(=O)CSC2c2cccc(F)c2)cc1 (configuration not stated)	none
CCOCCCNC(=O)c1cc2c(=O)n(CC)c3ccccc3c2s1	VIM-2 inhibitor 7.9
O=C(CN1CCCCC1)n1c2ccccc2c2ccccc21	none
O=C(Nc1ccccc1N1CCOCC1)c1cc(-c2ccco2)nc2ccccc12	HCV core dimer 56
Cc1c(Br)c(C(=O)N2CCc3ccccc32)nn1C	IMP-1 inh 10
Cc1cc(Nc2ccc3c(c2)OCCO3)c2cc(Cl)ccc2n1	VIM-2 inhibitor 8.2
CCn1c(=O)c2cc(C(=O)N(C)CC(OC)OC)sc2c2ccccc21	none
O=C(Nc1ncc2c(n1)-c1ccccc1CC2)c1ccc(Cl)cc1	IMP-1 inh 24
CCSc1nc2sc3c(c2c2nnc(SCC(=O)NCc4ccco4)n12)CCCC3	HCV core dimer 58.5
CN(C)S(=O)(=O)N1CCC(CO)(CCc2ccccc2)CC1	none
O=C(c1ccc2c(=O)n(Cc3ccco3)c(=S)[nH]c2c1)N1CCN(Cc2ccccc2)CC1	none
COc1ccc(N2C(=O)c3ccccc3NC23CCCCC3)cc1	none
N#Cc1c(N)sc(=S)c2c1CCN(Cc1ccccc1)C2	HCV core dimer 57 (no result: IMP-1 inh, VIM-2 inhibitor, DNA FID counter)
CN1CCN(C(=O)c2ccc3c(=O)n(Cc4ccco4)c(=S)[nH]c3c2)CC1	VIM-2 inhibitor 8.3
COc1ccc(NC(=O)CCNC(=O)C2CCN(S(=O)(=O)c3ccc(F)cc3)CC2)cc1OC	none
CN(Cc1cccc2cnccc12)C(=O)c1cc(COc2ccc(F)cc2Cl)on1	none
Cc1oc2c(c1C(=O)NCc1cccnc1)C(=O)c1ccccc1C2=O	VIM-2 inhibitor 9.2
Cn1c(NC(=O)/C=C/c2c(F)cccc2Cl)cc(=O)n(C)c1=O	none
CC1(C)S[C@@H]2[C@H](NC(=O)COc3ccccc3)C(=O)N2C1C(=O)OCc1cc2ccccc2n1S(=O)(=O)c1ccccc1 (some centres not stated)	HCV core dimer 66
Cc1nc(NC2=NCN(CCCN3CCOCC3)CN2)nc2c(C)cccc12	VIM-2 inhibitor 8.7
COCCn1c(-c2ccco2)csc1=Nc1cccnc1	none
Cc1cccc(NS(=O)(=O)c2cccc(C(=O)N3CCN(c4ccccn4)CC3)c2)c1	none
CCOC(=O)c1ccc(-n2cc(C(=O)c3cccnc3)nn2)cc1	none (no result: HCV core dimer)
CC(=O)OCCNc1cc(N2CCN(C)CC2)c2noc3c2c1C(=O)c1ccccc1-3	VIM-2 inhibitor 8.2 (no result: HCV core dimer)
O=C(CSc1nc2ccccc2o1)N1c2ccccc2Sc2ccccc21	none
CN1CCC2(CC1)Nc1nc(SCc3ccc(Cl)cc3)nn1C1=C2CN(C)CC1	VIM-2 inhibitor 9.5
CCN(CC)c1nc2cc(OC)ccc2cc1C#N	HCV core dimer 55
COCCNc1nc(SC)nc2sc3c(c12)CCN(C)C3	VIM-2 inhibitor 9.8
CCN(CC)CCN(C(=O)C1=COCCO1)c1nc2ccc(C)cc2s1	none
Cc1sc(NC(=O)c2sc3nc4c(C)cccc4cc3c2N)c(C#N)c1C	HCV core dimer 47
COc1ccccc1OCC(=O)OC/C(O)=C(\C#N)c1nc2ccccc2[nH]1	VIM-2 inhibitor 11
COc1ccc2nc(C)cc(N/N=C/c3ccc(F)cc3)c2c1	VIM-2 inhibitor 8.6
Cc1ccc(C(=O)NNC(=O)C2CCN(Cc3ccccc3)CC2)cc1	none
O=C(Nc1nccs1)C1CCCN(S(=O)(=O)c2cccnc2)C1 (configuration not stated)	IMP-1 inh 4.8
CCN(CC)CCN(C(=O)C1=COCCO1)c1nc2c(OC)ccc(OC)c2s1	VIM-2 inhibitor 8.9
Cc1c(CC(=O)O)c(=O)oc2c(C)c(OCc3ccccc3)ccc12	none (no result: HCV core dimer)
Nc1nnc(SCC(=O)OCC(=O)NC23CC4CC(CC(C4)C2)C3)s1	none
Cc1ccc(C(=O)N/C(=C\c2ccc(-c3ccc(Cl)cc3)o2)C(=O)NCCCN(C)C)cc1	DNA FID counter 53
CC(C)CCN(C(=S)Nc1cccc(C(F)(F)F)c1)C(C)c1ccccn1 (configuration not stated)	none
CC(C)Cn1c(-c2ccco2)csc1=Nc1cccnc1	HCV core dimer 50.1
O=C(Cn1nnc(-c2ccccc2F)n1)Nc1ccc(S(=O)(=O)NC2CCCC2)cc1	IMP-1 inh 5.0
N#C/C(=C\c1ccccc1OCC(=O)O)c1nc2ccccc2[nH]1	none
Cc1ccnc(NC(=O)Cc2ccc([N+](=O)[O-])cc2)c1	none
CC(=O)NN1C(=O)c2ccc(Oc3cccc([N+](=O)[O-])c3)cc2C1=O	IMP-1 inh 6.0
CC(=O)OC1CCC2(C)C(COc3ccc4ccc(=O)oc4c3)C(C)(O)CCC2C1(C)C (configuration not stated)	none
COc1ccc(/C=C2\Sc3ccc(C(=O)NCc4cccnc4)cc3N(C)C2=O)cc1OC	VIM-2 inhibitor 11
COc1ccc(/C(=C/Nc2cccc(Br)c2)C(C)=O)cc1OC	VIM-2 inhibitor 9.9
CCOc1cc(/C=N/n2cnnc2)ccc1OCC(=O)Nc1ccccc1OC	none
COc1ccc2cc3c(N)nn(C(=O)c4cccc([N+](=O)[O-])c4)c3nc2c1	HCV core dimer 58.3
CSc1ccc(CN(C)C(=O)C(c2ccccc2)c2ccccc2)cc1	none
O=C(Nc1nc(-c2ccccc2)cs1)C1CCCN(S(=O)(=O)c2cccc([N+](=O)[O-])c2)C1 (configuration not stated)	HCV core dimer 46
O=C1/C(=C2\C(=O)N(Cc3ccc(F)cc3)c3ccccc32)SC(=S)N1CCS(=O)(=O)O	DNA FID counter 39
CCOC(=O)C1CCN(S(=O)(=O)c2c(C)[nH]c(C)c2C(=O)N2CCCC2)CC1	none
CCOc1ccc(S(=O)(=O)NNC(=O)c2cc3ccccc3o2)cc1	none
O=C(Nc1cccc(S(=O)(=O)NC2=NCCCCC2)c1)c1cc(-c2ccco2)nc2ccccc12	HCV core dimer 69
COCCn1c(C)cc(C(=O)CSc2nncn2-c2ccccc2)c1C	IMP-1 inh 5.0
COc1cc(NC(=O)CCCSc2nc(-c3ccco3)cc(C(F)(F)F)n2)cc(OC)c1OC	none
O=c1[nH]c(=O)n(Cc2ccccc2)c2nc(-c3ccco3)cc(C(F)(F)F)c12	none
Nc1ccc2nc(-c3ccc(-c4nc5ccc(N)cc5[nH]4)cc3)[nH]c2c1	DNA FID counter 52
CCN(CC)CCNc1nc(SC)nc2sc3c(c12)CCN(C)C3	VIM-2 inhibitor 10.6
CCCCN(CC)CCNC(=O)c1cc2c(=O)[nH]c3ccccc3c2s1	none
CC(C)NC(=O)CC1OC(=O)c2ccccc21 (configuration not stated)	none
CCOc1ccc(S(=O)(=O)N2CCCC(C(=O)N3CCOCC3)C2)cc1 (configuration not stated)	none
C=CCn1c(SCC(=O)NC2CCCC2)nc2scc(-c3ccco3)c2c1=O	HCV core dimer 55
